Test results: ChEMBL document CHEMBL4811303, “Synthesis and evaluation of trypanocidal activity of derivatives of naturally occurring 2,5-diphenyloxazoles” (Bioorg Med Chem, 2021)

How the values were obtained:
[1] = Selectivity index, ratio of IC50 for cytotoxicity against bovine MDBK cells to IC50 for Trypanocidal activity against Trypanosoma congolense
MDBK cells (Bos taurus) = test: Cytotoxicity against bovine MDBK cells assessed as reduction in cell viability incubated for 72 hrs by CCK8 assay
[2] = tested on: Trypanosoma brucei brucei; test: Trypanocidal activity against Trypanosoma brucei brucei assessed as reduction in intracellular ATP production incubated for 72 hrs by CellTiter-Glo luminescent cell viability assay; type: functional, organism-based
Method in brief: (§1)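 Bloodstream trypanosomes in 96-well culture were exposed to compound in 5-fold serial dilutions from 25 µg/mL to 1.6 ng/mL for 72 h. Seeding and temperature: T. b. brucei, T. b. gambiense and T. b. rhodesiense at 5×10^3 cells/mL and 37 °C; T. evansi at 1×10^4 cells/mL and 37 °C; T. congolense at 2×10^5 cells/mL and 33 °C. Viability was read as intracellular ATP by CellTiter-Glo luminescence. Three replicates; IC50 calculated.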

Trypanosoma congolense = test: Trypanocidal activity against Trypanosoma congolense assessed as reduction in intracellular ATP production incubated for 72 hrs by CellTiter-Glo luminescent cell viability assay; type: functional, organism-based
Method in brief: as §1

[3] = Selectivity index, ratio of IC50 for cytotoxicity against bovine MDBK cells to IC50 for Trypanocidal activity against Trypanosoma brucei brucei; details: cattle
[4] = tested on: Trypanosoma brucei rhodesiense; test: Trypanocidal activity against Trypanosoma brucei rhodesiense assessed as reduction in intracellular ATP production incubated for 72 hrs by CellTiter-Glo luminescent cell viability assay; type: functional, organism-based
Method in brief: as §1

[5] = Selectivity index, ratio of IC50 for cytotoxicity against bovine MDBK cells to IC50 for Trypanocidal activity against Trypanosoma evansi
Trypanosoma evansi = test: Trypanocidal activity against Trypanosoma evansi assessed as reduction in intracellular ATP production incubated for 72 hrs by CellTiter-Glo luminescent cell viability assay; type: functional, organism-based
Method in brief: as §1

[6] = Selectivity index, ratio of IC50 for cytotoxicity against bovine MDBK cells to IC50 for Trypanocidal activity against Trypanosoma brucei rhodesiense
[7] = Selectivity ratio of IC50 for trypanocidal activity against Trypanosoma congolense to trypanocidal activity against Trypanosoma evansi; type: functional
[8] = tested on: Trypanosoma brucei gambiense; test: Trypanocidal activity against Trypanosoma brucei gambiense assessed as reduction in intracellular ATP production incubated for 72 hrs by CellTiter-Glo luminescent cell viability assay; type: functional, organism-based
Method in brief: as §1

[9] = Selectivity index, ratio of IC50 for cytotoxicity against bovine MDBK cells to IC50 for Trypanocidal activity against Trypanosoma brucei gambiense; details: cattle

SMILES: Oc1ccccc1-c1coc(-c2cccc(O)c2O)n1
- selectivity ratio [1]: 11
- IC50 (MDBK cells (Bos taurus)): 9700 nM
- IC50 [2]: 1300 nM
- IC50 (Trypanosoma congolense): 850 nM
- selectivity ratio [3]: 7.5
- IC50 [4]: 1500 nM
- selectivity ratio [5]: 23
- IC50 (Trypanosoma evansi): 420 nM
- selectivity ratio [6]: 6.4
- Ratio IC50 [7]: 2
- IC50 [8]: 1600 nM
- selectivity ratio [9]: 6.1
